Like-named read-outs stand apart in the source and are kept apart here.
T1: c-Jun (Homo sapiens, UniProt P05412, S292Y)
T1 sequence (P05412 with tags, fused parts or gaps S292Y): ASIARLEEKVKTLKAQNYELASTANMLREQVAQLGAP


Key:
[1] = homodimer; cited from earlier work
c-Jun [2] = molecular target: T1, c-Jun; assay: Isothermal titration calorimetry; format: binding; conditions: for ΔH / ΔGbind (ITC) / TΔS (ΔH − ΔG): ITC, 20 °C; for ΔH: pH 7, one-site model; for ΔGbind (ITC): calculated by Equation 4; for TΔS (ΔH − ΔG): calculated from ΔH and ΔGbind
Procedure, shortened: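 VP-ITC at 20 °C in 10 mM potassium phosphate, 100 mM KF, pH 7. Syringe peptide at 175–250 μM was injected 25 × 5 μl into cell peptide at 10–40 μM; syringe and cell partners were also swapped. Each run was done at least twice. Isotherms fitted to a 1:1 one-site model for Kd and ΔH. ΔG calculated at 293.15 K; TΔS from ΔH and ΔG.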

[3] = CD spectra of peptides in isolation; format: physicochemical; conditions: for helicity in isolation: peptide in isolation, from θ222, 20 °C
Procedure, shortened: (§1)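 CD spectra of homodimeric or c-Jun heterodimeric samples, 150 μM total peptide, 10 mM potassium phosphate, 100 mM KF, pH 7, 1-mm cell. Scans 300–190 nm at 20 °C (pre- and post-melt) and at −8 °C. Converted to molar residue ellipticity, giving θ222/θ208. Fraction helicity taken from θ222 with k = 2.4 and T = 293 K.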

c-Jun-DHFR2 = assay: Growth competition under PCA conditions; format: cell-based, Escherichia coli; conditions: M9 minimal media with trimethoprim and IPTG; A600 hourly, in duplicate
Procedure, shortened: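 Split murine DHFR complementation in E. coli: library peptide fused to DHFR fragment 1, c-Jun to fragment 2, both lac-driven. Strains came from single colonies on PCA plates with sequence-verified plasmids. Growth rates were monitored under selection in M9 minimal medium with ampicillin, chloramphenicol, kanamycin, trimethoprim and IPTG (1 mM induction).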

c-Jun [4] = molecular target: T1, c-Jun; assay: CD spectra of heterodimeric complexes with c-Jun; conditions: for θ222/θ208 (20 °C) / Fraction helical (fH): heterodimer with c-Jun; for θ222/θ208 (20 °C): CD, 150 μM total peptide, pH 7, 20 °C; for Fraction helical (fH): from θ222, 20 °C
Procedure, shortened: as §1

[5] = Thermal melts followed by CD at 222 nm, homodimers; format: physicochemical; conditions: homodimer; CD 222 nm, 150 μM total peptide, pH 7
Procedure, shortened: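 CD thermal denaturation at 222 nm, 150 μM total peptide, 10 mM potassium phosphate, 100 mM KF, pH 7. Started at −8 °C and stepped in 1 °C increments with a 30 s hold, signal averaged over 4 s per point. Tm obtained by least-squares fit to a two-state model (modified Gibbs-Helmholtz).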

c-Jun [6] = molecular target: T1, c-Jun; assay: CD dimer exchange experiment; format: binding; conditions: CD spectra, total peptide 150 μM
Procedure, shortened: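 Equilibrium mixing followed by CD in 10 mM potassium phosphate, 100 mM KF, pH 7. Spectra recorded for the c-Fos homodimer and for the test peptide–c-Jun heterodimer, each at 150 μM total peptide. Equal volumes of the two solutions were then mixed, keeping the final total peptide at 150 μM, and the spectrum was re-recorded.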

c-Jun [7] = molecular target: T1, c-Jun; conditions: heterodimer with c-Jun; cited from earlier work
[8] = molecular target: c-Jun (37-residue leucine zipper peptide); assay: ITC
[9] = molecular target: c-Jun (37-residue leucine zipper peptide); assay: CD thermal denaturation

Row | ΔH (c-Jun [2]) | ΔGbind (ITC) (c-Jun [2]) | TΔS (ΔH − ΔG) (c-Jun [2]) | θ222/θ208 (20 °C) (c-Jun [4]) | Fraction helical (fH) (c-Jun [4]) | Ka [8] | Kd [9] | Molecule | affinity for c-Jun by E. coli growth rate (c-Jun-DHFR2) | also measured
1 | -0.8 ± 0.4 kcal/mol | -6.1 ± 0.4 kcal/mol | 5.3 ± 0.5 kcal/mol | 0.75 | 3.6% |  |  | ASTDTLQAETDQLEDEKYALQTEIANLLKEKEKLGAP [c-Fos] | lower affinity interaction | Tm (c-Jun [7]): 16 °C
2 |  |  |  |  |  | 38000 M⁻¹ | 26600 nM | c-Fos (37-residue leucine zipper peptide) |  | 

Continued, molecule first:

Row | Molecule | ΔH (c-Jun [2]) | ΔGbind (ITC) (c-Jun [2]) | TΔS (ΔH − ΔG) (c-Jun [2]) | θ222/θ208 (20 °C) (c-Jun [4]) | Fraction helical (fH) (c-Jun [4]) | Ka [8] | Kd [9] | affinity for c-Jun by E. coli growth rate (c-Jun-DHFR2) | also measured
3 | ASIARLEEKVKTLKAQNYELASTANMLREQVAQLGAP [c-Jun] |  |  |  |  |  |  |  |  | Tm [1]: 24 °C
4 | ASLDELQAEIEQLEERNYALRKEIEDLQKQLEKLGAP [FosW] | -10.6 ± 0.2 kcal/mol | -9.9 ± 0.1 kcal/mol | -0.7 ± 0.2 kcal/mol | 1.0 | 35.8% |  |  | much improved affinity over c-Fos | helicity in isolation [3]: 43.7%
5 | ASLDELQREIEQLEELNYALQKEIEDLQKQGAP [4hFosW] | -14.1 ± 0.2 kcal/mol | -8.8 ± 0.1 kcal/mol | -5.3 ± 0.2 kcal/mol | 0.99 | 60.4% |  |  | much improved affinity over c-Fos | Tm [5]: 36 °C; loss of stability of complex with c-Jun relative to c-Jun-FosW (c-Jun [2]; ITC free energy of binding): around 1 kcal/mol; gain in helicity in isolation relative to FosW [3]: ~7%; magnitude of the CD peak at 222 nm ([3]; homodimeric complex, 20 °C): approximately −87 millidegrees; ratio θ222/θ208 ([3]; peptide in isolation (homodimeric)): ~1.0; helicity in isolation [3]: 50.6%; magnitude of the CD peak at 222 nm (c-Jun [4]; heterodimeric complex with c-Jun, 20 °C): approximately −112 millidegrees; gain in helicity of complex with c-Jun over c-Jun-FosW (c-Jun [4]; measured helicity by CD): ~25%; specificity for c-Jun in the presence of c-Fos (c-Jun [6]): specific for c-Jun in the presence of c-Fos
6 | Ac-ASLDELQREIEQLEELNYALQKEIEDLQKQGAP-NH2 [4hFosW] |  |  |  |  |  | 2.1e+06 M⁻¹ | 487 nM |  | dH [8]: -14.1 kcal/mol; stoichiometry N [8]: 1.05; Tm [9]: 49 °C
7 | Ac-ASLDELQAEIEQLEERNYALRKEIEDLQKQLEKLGAP-NH2 [FosW] |  |  |  |  |  | 2.2e+07 M⁻¹ | 45 nM |  | dH [8]: -10.6 kcal/mol; stoichiometry N [8]: 0.65; Tm [9]: 63 °C
